One data set is described as follows: Hygroscopicity test. It is filed as physicochemical. Particulars: 25 °C/80% RH for 24 h. In a few lines:
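Co-amorphous samples were held at 25 °C/80% RH for 24 h, and percentage weight gain was calculated, n = 3. Pharmacopeial criteria were applied: a gain above 2% but below 15% counts as hygroscopic.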

The nature of the next data set: Stability experiments. It is filed as physicochemical. Particulars: 75% RH for 5 and 10 days.
The test system of data set [1] is GLUT4 expression in H9c2 cells. The data set is described as follows: GLUT4 immunofluorescence. It is filed as cell-based. Particulars: 2 h pre-treatment before HGHI incubation. In a few lines: (§1)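 Before the high-glucose/high-insulin step (30 mM glucose, 5 μM insulin, 30 h), cells were pre-treated for 2 h with the PI3K inhibitor LY294002 or the AMPK inhibitor dorsomorphin. They then received test compounds at varying concentrations for 24 h. GLUT4 was immunostained with a rabbit polyclonal primary and a fluorescein-conjugated secondary, with DAPI for nuclei. Cells were imaged by confocal microscopy and GLUT4 signal was quantified.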

The test system of data set [2] is GLUT4 expression in HepG2 cells. The experiment in a line: GLUT4 immunofluorescence. It is filed as cell-based. Particulars: 2 h pre-treatment before HGHI incubation. In a few lines:
as §1

The test system of a further data set is HepG2 cells. The experiment in a line: Cytotoxicity, MTT assay under HGHI conditions. Particulars: 24 h. It is filed as cell-based. In a few lines:
(§2)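 Cell lines were kept in DMEM (25 mM glucose, 10% FBS, 1% penicillin/streptomycin) at 37 °C and 5% CO2. Insulin resistance was induced with 30 mM glucose plus 5 μM insulin for 30 h. Cells were then exposed for 24 h under these conditions to a range of concentrations of the single components, a physical mixture or the co-amorphous system. Viability was read by MTT, n = 3, mean ± SD.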
(In general: Tetrazolium dyes change colour on reduction, which living cells bring about.)

A further data set concerns H9c2 cells. The experiment in a line: Cytotoxicity, MTT assay under HGHI conditions. Particulars: 24 h. Type of data set: cell-based. Put shortly: as §2

Where a name gives a salt, the structure may show the parent alone.

Regarding `CCOc1ccc(Cc2cc([C@@H]3O[C@H](CO)[C@@H](O)[C@H](O)[C@H]3O)ccc2Cl)cc1` [DAP, Dapagliflozin], the “Percentage of weight gain (hygroscopicity)” value in “Hygroscopicity test” came out at 5.36%. The “Phase stability under high humidity (XRD)” value in “Stability experiments” is on record as “remained amorphous”.
As for `O=c1cc(N2CCOCC2)oc2c(-c3ccccc3)cccc12` [LY294002], the “Effect of inhibitor on GLUT4 fluorescence induced by COA-I” value in data set [1] and in data set [2] was “attenuated” each time.
With `CCc1ccc(CCOc2ccc(CC3SC(=O)NC3=O)cc2)nc1` (stereo not drawn) [PIO, Pioglitazone], in “Hygroscopicity test”, the “Percentage of weight gain (hygroscopicity)” value amounted to 0.86%. The Concentrations showing cytotoxicity result in the data set on HepG2 cells and with H9c2 cells was “higher than 10 μM” throughout.
On to `c1cc(-c2cnn3cc(-c4ccc(OCCN5CCCCC5)cc4)cnc23)ccn1` [compound C, dorsomorphin (compound C) dihydrochloride], for which the “Effect of inhibitor on GLUT4 fluorescence induced by COA-I” value in data set [1] and in data set [2] was “attenuated” throughout.
